# From PubChem BioAssay
# TAAR1 agonist: human TAAR1 agonism; Q96RJ0; CHO RD-HGA16 TAAR1, Fluo-8 calcium fluorescence; vehicle wells 0%, saturating PEA agonist 100%; activation, % at 3 µM; actives 0.99% (n = 360,000);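 active = activation above the mean activation of all test compounds in the run plus 3 SD, cut at about 38% in these data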
# Target sequence (Q96RJ0 whole entry, looked up): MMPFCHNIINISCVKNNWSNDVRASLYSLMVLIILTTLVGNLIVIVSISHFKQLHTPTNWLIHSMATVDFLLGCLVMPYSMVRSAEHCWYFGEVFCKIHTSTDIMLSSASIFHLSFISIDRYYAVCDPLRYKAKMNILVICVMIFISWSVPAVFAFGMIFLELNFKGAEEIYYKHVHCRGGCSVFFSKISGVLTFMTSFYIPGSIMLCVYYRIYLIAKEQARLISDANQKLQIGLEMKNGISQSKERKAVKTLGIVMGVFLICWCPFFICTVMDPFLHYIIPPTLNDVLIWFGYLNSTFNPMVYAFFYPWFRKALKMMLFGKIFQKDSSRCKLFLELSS
#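 Assay system – CHO-derived RD-HGA16 cells with stable Gα16 and human TAAR1 · Compound dosing – one-point dosing at 3 µM (nominal) · Incubation – 17-24 h seeding, 75 min 37 °C dye, 30 min RT · Measured by – kinetic Fluo-8 calcium fluorescence · Control set – DMSO vehicle as 0%, PEA at EC100 as 100% · Repeats – single well for each compound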
# TAAR1 antagonist: antagonists of human TAAR1; Q96RJ0; CHO RD-HGA16 TAAR1, Fluo-8 calcium fluorescence, antagonist; inhibition, % at 3 µM; actives 1.5% (n = 360,000); AID 624466;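 active = inhibition above a per-plate cutoff, the mean inhibition of test compounds on that plate plus 3 SD, cut at about 49% in these data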;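 note: 0% = DMSO plus EC80 beta-PEA response and 100% = DMSO alone without agonist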
#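 Test system: hTAAR1-expressing CHO RD-HGA16 cells, Gα16-coupled; Probe or stimulus: EC80 β-phenethylamine stimulus; Compound dosing: single nominal final test compound concentration of 3 µM; Timing: 140 s kinetic read after compound, 140 s after agonist; Signal: Fluo-8 calcium-sensitive fluorescence; Measure: % inhibition of agonist calcium response; Controls: DMSO and EC80 PEA controls.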
# CHRM1 agonist: activates human CHRM1 receptor | CHO-K1 hM1, Fluo-8 calcium fluorescence, agonist mode; 0% DMSO, 100% acetylcholine EC100 | activation, % at 3 µM | actives 0.33% (n = 360,000);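 active = activation above the run's mean compound activation plus 3 SD, cut at about 16% in these data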;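 note: peak over basal fluorescence ratio within a 140 s kinetic read after compound addition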
# CHRM1 PAM: human CHRM1 positive allosteric modulation | AID 588819 | actives 0.088% (n = 360,000) | P11229 | activation, % at 3 µM | CHO-K1 hM1, Fluo-8 calcium fluorescence, ACh EC20; 0% = ACh EC20, 100% = maximal ACh; in the data active = activation above about 19%, passing the limit was not always enough
# M1 antag: antagonists of human M1 muscarinic receptor. P11229. CHO-K1 hM1, Fluo-8 calcium fluorescence, ACh EC80 antagonist. inhibition, % at 3 µM. actives 1.3% (n = 360,000). AID 588852;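 active = percent inhibition above its own plate's cutoff, namely the mean of that plate's compound wells plus 3 SD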;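 note: peak over basal fluorescence ratio during 140 s after agonist addition; 0% = ACh EC80 plus DMSO and 100% = DMSO alone without agonist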
# Numbers without * were called inactive; x = no result shown. Compounds with a hit are over-represented: about 3.4% of the library has one in this group of screens.
SMILES,TAAR1 agonist,TAAR1 antagonist,CHRM1 agonist,CHRM1 PAM,M1 antag
O=C(Cn1nnc(-c2cccs2)n1)N1c2ccccc2Sc2ccc(C(F)(F)F)cc21,7.6,-14.2,0.6,-3.4,8.3
COc1ccc(CCNC(=O)CNS(=O)(=O)c2ccc(N(C)C)c([N+](=O)[O-])c2)cc1OC,4.0,-13.0,-4.8,9.8,-16.2
N#Cc1ccc(C(=O)Nc2nnc(-c3cccs3)o2)cc1,0.8,4.3,-1.1,10.5,-9.4
O=C(/C=C/c1cccs1)c1ccc(NC(=O)c2cccc(Br)c2)cc1,6.5,54.7*,-0.2,-1.2,14.8
Cc1ccc(S(=O)(=O)NCc2ccc(C(=O)NCCN(Cc3ccccc3)C(C)C)cc2)cc1,6.6,-14.1,-5.5,-23.3,68.1*
Cc1cccc(NC(=O)C2CCN(S(=O)(=O)c3cccc4nsnc34)CC2)n1,7.5,12.8,-2.8,-9.0,11.2
CC(C)C[C@@H]1COc2cc(NCCCN3CCOCC3)ccc2S(=O)(=O)N1,8.6,-7.3,x,x,x
COC(=O)[C@H](Cc1ccccc1)NC(=O)[C@H]1O[C@@H](n2cnc3c(=O)[nH]c(N)nc32)[C@H](O)[C@@H]1O,1.1,-27.5,x,x,x
COc1ccc(-c2nn(-c3ccccc3)cc2C(=O)NC(=S)Nc2cc(Cl)ccc2Cl)cc1,2.0,-26.7,1.4,26.2*,-37.1
CC1CCCC(C)N1C(=O)COc1ccc(C(=O)Nc2ccccc2N2CCOCC2)cc1 (stereo unspecified),6.7,13.1,-2.1,6.2,34.2*
CCc1nc2ccc(C(=O)NCc3ccc(OC)cc3)cn2c1N(C)Cc1ccc(OC)cc1,0.9,29.7,-8.2,-18.2,15.3
COc1cc(CNCc2ccccn2)ccc1OCc1ccc(Cl)c(Cl)c1,32.8,-2.6,-0.4,2.8,10.2
Cc1ccc(C(=O)OCc2cc3ccccc3[nH]c2=O)cc1,42.2*,32.9,6.5,11.6,-24.7
Cc1cccc(N(CC(=O)NCc2ccc3c(c2)OCO3)C(=O)CCC(=O)Nc2ccccn2)c1C,19.3,52.4*,-2.1,-4.0,-9.9
CC(N)c1csc(Nc2nncc3ccccc23)n1 (stereo unspecified),23.1,-31.6,-8.9,8.7,101.5*
CCOCC(=O)N1CCCC(C(=O)OCC)C1 (stereo unspecified),13.7,-5.4,0.2,-0.1,101.1*
O=C(OC(c1ccccc1)c1nccc2ccccc12)c1cc([N+](=O)[O-])cc([N+](=O)[O-])c1 (stereo unspecified),4.1,-19.8,-8.4,-18.4,35.2*
Cc1ccc(OCCOCCNC(C)C)c(Br)c1,8.4,-8.6,-6.3,-0.7,-28.1
CCOC(=O)C1CCCN(Cc2nc(N)nc(Nc3ccccc3)n2)C1 (stereo unspecified),17.3,30.2,31.3*,-9.4,12.6
CC(C)C[C@H]1COc2cccc(N3CCCCC3)c2S(=O)(=O)N1,-1.9,-31.7,x,x,x
O=C(Nc1ccccc1)N(O)c1ccc(Cl)cc1,38.5*,4.0,4.8,5.6,-9.4
CCOC(=O)[C@]12CCCC=C1N(Cc1ccc(Cl)cc1Cl)C(=O)[C@H](CC(=O)NCCc1ccccc1OC)C2,40.2*,19.2,x,x,x
CCCCn1nnnc1C(c1ccccc1)N1CCN(c2ccc(C(F)(F)F)cc2[N+](=O)[O-])CC1 (stereo unspecified),-1.2,-4.5,x,x,x
Cc1ccc(C(C(=O)NC2CCCCC2)N(CC2CCCO2)C(=O)CNC(=O)c2cccs2)cc1 (stereo unspecified),3.4,-9.4,-0.9,-18.3,37.4*
COCc1cc(N2CCN(C(=O)OC(C)(C)C)C[C@@H]2C)ccc1N1CCN(Cc2ccccc2)[C@@H](C)C1,0.1,-26.9,x,x,x
SMILES,TAAR1 agonist,TAAR1 antagonist,CHRM1 agonist,CHRM1 PAM,M1 antag
CC(C)(C)C1CCC(OC(=O)C[N+]2(C)CCCCC2)CC1 (stereo unspecified),1.8,-5.3,-5.9,-4.0,8.6
c1ccc2c(c1)OCCOCCOc1ccccc1OCCOCCO2,18.2,52.7*,-2.1,-7.8,5.6
O=S(=O)(c1cccs1)N1CCN(CC(O)COc2cc(Cl)ccc2Cl)CC1 (stereo unspecified),16.8,30.7,6.9,-12.8,23.2*
N=c1ccn(Cc2cccc(F)c2)cc1,-0.3,-7.0,-8.8,-21.3,41.7*
COc1ccc(NC(=O)c2cc(-c3cc(F)ccc3OC)n[nH]2)c(OC)c1,7.1,49.8*,3.8,-7.9,6.9
O=C(N/N=C/c1ccc([N+](=O)[O-])o1)C1CCCC1,-0.6,7.6,-2.3,2.2,2.4
O=S1(=O)c2ccc(Br)cc2N2CCC[C@@H]2CN1Cc1ccc(Cl)cc1,0.2,-21.3,-6.2,-23.2,24.2*
Cn1cc(CN2CCCC(C(=O)c3ccc(-c4ccccc4)c(F)c3)C2)cn1 (stereo unspecified),10.7,-2.6,-11.5,-28.7,28.2*
NCCCCNCCCN,0.0,-13.7,79.3*,-28.8,62.0
CN(CC(=O)Nc1cccc(F)c1)C(=O)c1ccc2c(c1)CC(c1ccccc1)OC2=O (stereo unspecified),19.2,58.4*,1.1,-1.5,9.2
CCC(C)[C@H](NC(=O)[C@@H]1Cc2c([nH]c3ccccc23)C2c3ccccc3C(=O)N21)C(=O)NCC1CCCO1 (stereo partly specified),3.5,47.0,-3.5,-2.2,-1.6
CC(C)N(C[C@@H]1CSCCS(=O)(=O)N1)C1CCCCC1,0.0,1.6,x,x,x
Cc1nn(C)c(C(=O)Nc2cccc(Nc3ccccc3)c2)c1[N+](=O)[O-],2.7,5.3,-0.8,-5.7,26.4*
COc1ccc(N(CC(=O)Nc2ccc3c(c2)OCO3)S(=O)(=O)c2ccccc2)cc1OC,4.5,0.0,-2.7,7.2,-10.1
Cc1ccc(NC(=O)COc2ccccc2C#N)cc1S(=O)(=O)N1CCCCCC1,8.2,51.7*,-2.0,-10.5,27.3
COc1ccc(S(=O)(=O)NCCSCc2ccco2)cc1Cl,4.7,-7.1,3.9,22.5*,-29.8
CCCN1CCN(C(=O)c2ccc(-c3ccc([N+](=O)[O-])cc3)o2)CC1,9.1,10.7,-7.7,-3.3,0.9
O=S(=O)(c1ccc2c(c1)C(O)c1ccccc1CC2)C(F)(F)F (stereo unspecified),2.3,27.6,-7.3,-25.9,30.5*
OC1(c2cccc(C(F)(F)F)c2)CCN(c2ncnc3c2[nH]c2ccc(F)cc23)CC1,12.9,60.4*,-0.7,-11.8,35.9*
CCCn1c(=O)c2c(nc3n2CCS3)n(C)c1=O,1.6,0.2,-2.5,5.1,-9.8
CCCCNC(=O)c1nc(C2CCN(S(=O)(=O)c3cccc(C(F)(F)F)c3)CC2)oc1-c1ccccc1,-0.2,-0.2,-1.1,0.8,-19.6
